We go through 167 variants from the RNAGym collection of RNA variant scans (doi:10.1126/science.aae0568).

Fewer inactive variants are shown than the library holds. Where only a bound is given, the exact number is not on record here.

Sequences and labels used below:
B1: tRNA (parent)
chain: GUUCCGUUGGCGUAAUGGUAACGCGUCUCCCUCCUAAGGAGAAGACUGCGGGUUCGAGUCCCGUACGGAACG

The data set covers variants of B1. In words: yeast fitness relative to wild type (ratio to wild type); higher = fitter; tRNA-Arg(CCU), competitive growth, 37 C, YPD. An outline of the steps:
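Gene amplicons from the start population and from each of six end populations were read by 100-nucleotide paired-end sequencing. Those end populations came from pooled Saccharomyces cerevisiae strains carrying tRNA-Arg(CCU) gene variants at the native locus, competed in YPD at 37°C for 24 hours. Fitness relative to wild type was worked out from changes in genotype frequencies. Genotypes needed ≥ 100 starting reads, and estimates < 0.5 were set to 0.5.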
With C4U G12A A20G C22U U35A A45C, the yeast fitness was at most 0.5.

Take U8C U13G C22U C49U A65U: the yeast fitness is at most 0.5.

For the variant C30A A37C C60A, the yeast fitness is at most 0.5.

As to C61U G68A, the yeast fitness turned out to be 0.711.

As to A14U U47A A69G, the yeast fitness came to 0.66.

With U2C C66U A69U, the yeast fitness came to 0.603.

As for U47A A57G, the yeast fitness was found to be 0.923.

As to C5A U8C A20G C34G A43U C66U, the yeast fitness was at most 0.5.

For C24G A42C C55A U59A A70U, the yeast fitness was at most 0.5.

In the case of U3A U19A C61U A70U, the yeast fitness stood at 0.551.

As to U2C U7G A15G A45U G50A A57C, the yeast fitness was at most 0.5.

As to C5A C30U G68U, the yeast fitness amounted to 0.567.

Consider G9A U28C A36G, for which the yeast fitness was 0.683.

Regarding C11A A36C A42G U47C G67A, the yeast fitness was at most 0.5.

C11U A45U C61G A65C: the yeast fitness was at most 0.5.

For C4G C22G U64A A65U, the yeast fitness is at most 0.5.

Turning to U13C A37U C49G, the yeast fitness is at most 0.5.

With U8C C22A C33G G39C C46U C66U, the yeast fitness was 0.536.

For G6A C34A A40U U59G, the yeast fitness was at most 0.5.

For C30U A45U A69U, the yeast fitness was 0.797.

As to A42U C55U A69C, the yeast fitness came to 0.511.

With U13C G25C U28G G58A C60G, the yeast fitness was 0.622.

For the variant C27G A42U, the yeast fitness turned out to be 0.721.

Take A15G A20C C62G: the yeast fitness is 0.731.

As to A37U C55G G68C, the yeast fitness is at most 0.5.

Take U2A A15U C22A A45G C46A U53C: the yeast fitness worked out at 0.589.

In the case of C5A A20C U64A G67A, the yeast fitness is at most 0.5.

Turning to C27G U28A C61U A65U A70U, the yeast fitness was at most 0.5.

On to U2A C34G C49A G50A, for which the yeast fitness was 0.517.

As for C30A C31A C49U C55G, the yeast fitness was 0.672.

Consider C11G A14G C24G G67C, for which the yeast fitness is at most 0.5.

On to A45C G63A A69U, for which the yeast fitness is 0.793.

Take A20G C22U G51C: the yeast fitness is at most 0.5.

As for U26C A36U, the yeast fitness came to 0.608.

For the variant G10C G12A U54A G68A, the yeast fitness is at most 0.5.

Consider G10C A36U, for which the yeast fitness was determined as 0.539.

Consider U28C C30A G39A C66U, for which the yeast fitness was found to be 0.594.

For the variant C61A A65U, the yeast fitness is 0.604.

With G6C A15U G23C C31G G41C G48C A69U, the yeast fitness is 0.562.

As for U13A C22G G25C C27U C30G A57C A69U, the yeast fitness was at most 0.5.

Turning to U2G C4U A20C C30G, the yeast fitness was at most 0.5.

For U19C C46G A65G, the yeast fitness is 0.716.

Take U32A A36U G44C A45G: the yeast fitness amounted to 0.516.

Take C22U C60G: the yeast fitness is 0.688.

Regarding C5U A45U C49A, the yeast fitness turned out to be 0.696.

On to A15G U32A A43U, for which the yeast fitness stood at 0.603.

Turning to G10C C11G G56C G68A, the yeast fitness was at most 0.5.

Regarding U2C C27G U28A A43U A69U, the yeast fitness came to 0.541.

For C22U C62G A69U, the yeast fitness came out at 0.586.

On to U3A C11U A65C, for which the yeast fitness stood at 0.61.

As to U26A A70U, the yeast fitness was found to be 0.876.

C24A C33U C62U: the yeast fitness is at most 0.5.

As for C30U G41C A45U, the yeast fitness is at most 0.5.

Turning to C31U C61A C62U A65U, the yeast fitness was at most 0.5.

As for A20U C24U A42U C46A C55U C61G, the yeast fitness stood at 0.518.

As for G10A A57G G68C, the yeast fitness is at most 0.5.

In the case of U32C C34U U53A G68C, the yeast fitness was found to be 0.537.

As to G6A C27G A57C C66G, the yeast fitness was at most 0.5.

In the case of C11G C24G C27A U28C C66U, the yeast fitness was at most 0.5.

In the case of C4U G12A A20G C22U, the yeast fitness is 0.532.

As for U13C C49G C61G, the yeast fitness is at most 0.5.

For C27A C31A G52A G58C, the yeast fitness was at most 0.5.

C11U U35A G38A G56C: the yeast fitness is at most 0.5.

A57G U59C A69U: the yeast fitness came to 0.748.

As for C31U G39C, the yeast fitness stood at 0.901.

For the variant C34G G44C, the yeast fitness amounted to 0.652.

Turning to G17C C24G U28A C30U A65U, the yeast fitness is at most 0.5.

G39A G50A C66U: the yeast fitness was at most 0.5.

In the case of U19G U47C U64G, the yeast fitness amounted to 0.536.

Turning to A36C A57C A70G, the yeast fitness amounted to 0.552.

With C5U C30A, the yeast fitness came to 0.889.

For the variant C4A C11U A45U C66U, the yeast fitness was at most 0.5.

With C4U C11G A20G C34U, the yeast fitness is at most 0.5.

On to U2C G10C, for which the yeast fitness came out at 0.724.

A45G G58A A65U: the yeast fitness is 0.741.

On to U3C G12A G48C, for which the yeast fitness amounted to 0.558.

Regarding C11A C62G G63A, the yeast fitness was at most 0.5.

For the variant C27A G58C, the yeast fitness is 1.13.

For the variant A20G G50C G63C G67C, the yeast fitness is at most 0.5.

As for U7A A36C G51C G63A, the yeast fitness is at most 0.5.

As to C24A A36U C55A C66U, the yeast fitness is at most 0.5.

Take C55U A57U: the yeast fitness was found to be 0.634.

For the variant U7G G39A C55U G68C, the yeast fitness worked out at 0.594.

Consider G56A A70U, for which the yeast fitness was found to be 0.918.

For U28A C31U, the yeast fitness came out at 0.7.

As to C22G G25C U35C A37G A65U, the yeast fitness was at most 0.5.

In the case of U2G U54C C66U, the yeast fitness is at most 0.5.

Turning to C4U C29A C31G A42C A45U, the yeast fitness is at most 0.5.

Turning to U19A U32C C49A, the yeast fitness was at most 0.5.

In the case of A21U C29U C31U U54C A70G, the yeast fitness is at most 0.5.

C5A C30U A40U: the yeast fitness worked out at 0.621.

Turning to C29A C49U G63A, the yeast fitness was at most 0.5.

Take G12C U32G C33G U47C A57C: the yeast fitness is at most 0.5.

As to C30A C55A C62A, the yeast fitness is at most 0.5.

Regarding U28A C34U G41C G51A U53A U59C A70U, the yeast fitness was at most 0.5.

With G10A C60G C61G, the yeast fitness amounted to 0.528.

In the case of C4G A21U U54G, the yeast fitness worked out at 0.607.

As for U32A C49G C55U A69C, the yeast fitness was found to be 0.546.

Consider C11A C33U A43U, for which the yeast fitness stood at 0.532.

With A21U A37U C60G, the yeast fitness came to 0.608.

A14G C46U: the yeast fitness was 0.886.

As to G6A A14C, the yeast fitness was found to be 0.674.

For C30U G56A, the yeast fitness came out at 0.942.

In the case of C33U G52A A57U, the yeast fitness is at most 0.5.

For the variant C5G G9A C30G, the yeast fitness was at most 0.5.

For the variant C27U G38C A57G A65C, the yeast fitness is at most 0.5.

For C30U A65C, the yeast fitness was determined as 0.841.

C4U G67U: the yeast fitness came out at 0.782.

Take U7A A14G: the yeast fitness is 0.709.

Take U7A U32G C33A C62G C66U: the yeast fitness is at most 0.5.

In the case of C5U G12A G48A, the yeast fitness stood at 1.18.

Consider G23C G41A A45C A65C, for which the yeast fitness worked out at 0.583.

Consider C11U A21C C22G U54C C62A, for which the yeast fitness was at most 0.5.

As for U2G G12A C55U C61A, the yeast fitness is at most 0.5.

With U16C A42G G67A, the yeast fitness was at most 0.5.

Consider U7A C46A G68U, for which the yeast fitness was at most 0.5.

On to C5G U64G, for which the yeast fitness came out at 0.86.

Regarding A42G U47G G50C, the yeast fitness is 0.608.

Turning to U7A A20G G23C C29G G51A G56U, the yeast fitness was at most 0.5.

For the variant C4G C11U A14U C30G A69U, the yeast fitness was at most 0.5.

As to U8A U19C G48C U59A C61U C66U, the yeast fitness is at most 0.5.

On to A14U A57C U59A, for which the yeast fitness stood at 0.703.

Consider C24A A45G A57U C62U, for which the yeast fitness was at most 0.5.

As for C4U A36U A40C A65C, the yeast fitness was at most 0.5.

With U16A U32A A40C U53A, the yeast fitness stood at 0.551.

Turning to C4U G12C A20G U47A C49U A57U C61A G68A, the yeast fitness is at most 0.5.

Turning to G10C G25A, the yeast fitness came out at 0.691.

As for G6A A36C, the yeast fitness turned out to be 0.53.

As to C5G C27U G41C C61U C66G, the yeast fitness was at most 0.5.

In the case of C11A A15C U26A C29U C33A G38C C55A C60U, the yeast fitness is at most 0.5.

As to U2A C61U A70C, the yeast fitness was 0.585.

Turning to U26G C49G, the yeast fitness was found to be 0.851.

C29G G67A: the yeast fitness was 0.565.

In the case of A14G A65U, the yeast fitness was 0.737.

A14G A65C: the yeast fitness stood at 0.903.

For A40U G44A A65U, the yeast fitness is 0.51.

For C5G U7C G51C, the yeast fitness was found to be 0.564.

Regarding C4U A36G G39A, the yeast fitness is 0.679.

In the case of G12C A43U U59A A69G, the yeast fitness was at most 0.5.

For A14C G51C, the yeast fitness was 0.53.

On to A20U C30A, for which the yeast fitness amounted to 0.795.

Turning to U13C A43U C46G, the yeast fitness was at most 0.5.

Take C5U U8C A21G A42U G58A: the yeast fitness came to 0.726.

As for C22A A45C, the yeast fitness is 0.665.

As to C11G C49A G67C, the yeast fitness is at most 0.5.

For U13G C61A C66A, the yeast fitness is at most 0.5.

For C31U U54A C62G G68C, the yeast fitness was at most 0.5.

With C4A C5U C22U C34A C49G, the yeast fitness is at most 0.5.

Regarding U2A A15C G58C U64C, the yeast fitness is 0.53.

Turning to C5U G51C, the yeast fitness was determined as 0.691.

In the case of C22G C29A U53A C66U, the yeast fitness was at most 0.5.

With C24G A43G U47A U53A, the yeast fitness is at most 0.5.

In the case of C5G U28A C55G, the yeast fitness was at most 0.5.

As to C5A C60G, the yeast fitness is 0.551.

Take U28A C30G U59C: the yeast fitness was at most 0.5.

For the variant C30A G50C, the yeast fitness came to 0.594.

As to C5G A40C, the yeast fitness stood at 0.638.

Take G6A U8C A20C C27U: the yeast fitness was at most 0.5.

As for U2C U13C C27A C61U, the yeast fitness is at most 0.5.

Turning to C22U G52C G68A, the yeast fitness was at most 0.5.

As for G6C A37G C60G A65U, the yeast fitness was at most 0.5.

Consider A45U C62G G63C, for which the yeast fitness was at most 0.5.

Take G9A U19G U59C C62G A65U: the yeast fitness is at most 0.5.

Take U32G C49U G56A: the yeast fitness is 0.744.

As for C4A C27U A42U C62U, the yeast fitness was at most 0.5.

With U16C C31A C34U A69C, the yeast fitness was at most 0.5.

U2G C4A C22U U28G A42U C61U: the yeast fitness is at most 0.5.
